Test results published in ChEMBL document CHEMBL1124695, “Brain-specific chemical delivery systems for beta-lactam antibiotics. Synthesis and properties of some dihydropyridine and dihydroiosquinoline derivatives of benzylpenicillin” (J Med Chem, 1989).

Experiments:
[1] = Half life of compound when water is added (0.15u) in pH 7.4 phosphate buffer (0.05 M) at 37 degree C; assay type: ADME
In short: (§1)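 Chemical stability: compound added from freshly prepared 8 mM DMSO stock into 0.05 M phosphate buffer (μ = 0.15), pH 7.4, at 37 °C. Samples drawn at intervals and injected directly onto reversed-phase HPLC with UV detection. Buffer pH checked before and after. Disappearance followed first-order kinetics, giving apparent rate constants. Half-life in minutes.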

[2] = Second order oxidation rate constant determined by using Ferricyanide; assay type: ADME
In short: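 Oxidation by ferricyanide under pseudo-first-order conditions, with Fe(CN)6^3- in large excess over the dihydro carrier and pH held constant. Pseudo-first-order rates were measured at several ferricyanide concentrations, and the second-order oxidation rate constant (Ko) was derived from them.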

[3] = Half life of compound (0.15u) in pH 7.4 phosphate buffer (0.05 M) at 37 degree C; assay type: ADME; in short: as §1
[4] = Stability in aqueous buffer at pH 7.4; assay type: physicochemical; in short: as §1
Homo sapiens [5] = assay: Concentration of compound in human blood tissues after intravenous administration of 2 g dose; assay type: ADME, organism-based
[6] = Dissociation constant of the compound; assay type: physicochemical
Homo sapiens [7] = assay: Concentration of compound in human brain tissues after intravenous administration of 2 g dose; assay type: ADME, organism-based; conditions: in vivo
[8] = Partition coefficient (logP); assay type: physicochemical; conditions: octanol/water

| half-life [1] [h] | Compound | Ko [2] [M⁻¹ s⁻¹] | half-life [3] [h] | further results |
| --- | --- | --- | --- | --- |
| 6.06 | CC(CNC(=O)c1ccc[n+](C)c1)OC(=O)C1N2C(=O)[C@@H](NC(=O)Cc3ccccc3)[C@H]2SC1(C)C.[I-] (stereo partly specified) |  |  |  |
|  | CC1(C)S[C@@H]2[C@H](NC(=O)Cc3ccccc3)C(=O)N2C1C(=O)OCCO (stereo partly specified) |  | 7.27 | k [4]: 0.0016 min⁻¹ |
| 4.47 | C[n+]1cccc(C(=O)NCC(OC(=O)C2N3C(=O)[C@@H](NC(=O)Cc4ccccc4)[C@H]3SC2(C)C)c2ccccc2)c1.[I-] (stereo partly specified) |  |  |  |
| 0.045 | C[n+]1cccc(C(=O)OCOC(=O)C2N3C(=O)[C@@H](NC(=O)Cc4ccccc4)[C@H]3SC2(C)C)c1.[I-] (stereo partly specified) |  |  |  |
|  | CN1C=C(C(=O)NCCOC(=O)C2N3C(=O)[C@@H](NC(=O)Cc4ccccc4)[C@H]3SC2(C)C)c2ccccc2C1 (stereo partly specified) |  | 16.5 |  |
| 0.615 | C[n+]1cccc(C(=O)OCCOC(=O)C2N3C(=O)[C@@H](NC(=O)Cc4ccccc4)[C@H]3SC2(C)C)c1.[I-] (stereo partly specified) |  |  |  |
| 3.26 | C[n+]1cccc(C(=O)NCCOC(=O)C2N3C(=O)[C@@H](NC(=O)Cc4ccccc4)[C@H]3SC2(C)C)c1.[I-] (stereo partly specified) |  |  |  |
|  | CC(CNC(=O)C1=CN(C)C=CC1)OC(=O)C1N2C(=O)[C@@H](NC(=O)Cc3ccccc3)[C@H]2SC1(C)C (stereo partly specified) | 11.94 | 0.43 |  |
|  | CN1C=CCC(C(=O)NCC(OC(=O)C2N3C(=O)[C@@H](NC(=O)Cc4ccccc4)[C@H]3SC2(C)C)c2ccccc2)=C1 (stereo partly specified) | 15.85 | 0.587 |  |
|  | CC1(C)S[C@@H]2[C@H](NC(=O)Cc3ccccc3)C(=O)N2[C@H]1C(=O)O [PENICILLIN G] |  |  | Concentration (Homo sapiens [5]): 7500 ng/mL; pKa [6]: 2.6; Concentration (Homo sapiens [7]): 320 ng/mL; logP [8]: 1.76 |
| 6.29 | C[n+]1cc(C(=O)NCCOC(=O)C2N3C(=O)[C@@H](NC(=O)Cc4ccccc4)[C@H]3SC2(C)C)c2ccccc2c1.[I-] (stereo partly specified) |  |  |  |

| Compound | half-life [1] [h] | Ko [2] [M⁻¹ s⁻¹] | half-life [3] [h] | further results |
| --- | --- | --- | --- | --- |
| CN1C=CCC(C(=O)OCCOC(=O)C2N3C(=O)[C@@H](NC(=O)Cc4ccccc4)[C@H]3SC2(C)C)=C1 (stereo partly specified) | 7.38 | 1.552 | 1.93 |  |
| CN1C=CCC(C(=O)NCCOC(=O)C2N3C(=O)[C@@H](NC(=O)Cc4ccccc4)[C@H]3SC2(C)C)=C1 (stereo partly specified) | 2.47 | 26.08 | 0.213 |  |
| CN1C=CCC(C(=O)OCOC(=O)C2N3C(=O)[C@@H](NC(=O)Cc4ccccc4)[C@H]3SC2(C)C)=C1 (stereo partly specified) | 2.26 | 0.53 | 1.55 |  |
